# What was measured:
# MDA-MB-231 cells [1] = experiment: Cell cycle analysis by flow cytometry; format: cell-based, human; conditions: for apoptotic sub-G1 DNA content / G0/G1 phase DNA content: 48 h at IC50 (DET 14 μM, DETD-35 3.8 μM, PTX 60 μM); for apoptotic sub-G1 DNA content: vehicle 1.3%; for G0/G1 phase DNA content: vehicle 51.5%; for cell-cycle arrest: treatment at IC50, time course
# Method in brief: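 MDA-MB-231 cells, 5 × 10^4 per well in 6-well plates, held 24 h in DMEM with 0.5% FBS. Medium then switched to 10% FBS with test compounds for 48 h, or for indicated times. Adherent and floating cells pooled, PBS-washed and fixed in ice-cold 70% ethanol overnight at 4 °C. Stained with 20 μg/mL RNase, Triton X-100 and 20 μg/mL propidium iodide for 30 min, dark, room temperature. Phase fractions (sub-G1, G0/G1, S, G2/M) taken from flow cytometric DNA histograms; three independent experiments.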
# [2] = system: MDA-MB-231 tumor cells in SCID mice; experiment: Lung metastatic animal model of TNBC; format: in vivo, mouse; conditions: post-treatment, 5 mg/kg i.p. every three days (21 doses), day 71
# Method in brief: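 Seventy female SCID mice, 5 weeks old, randomised into 7 groups. MDA-MB-231 cells (1 × 10^6) injected i.v. on day 0. One group received 10 mg/kg every two days for three doses before cell injection. Tumor and sham controls received 5% DMSO. Mice killed on day 71; lung colonies counted, body weight and organ index recorded; one-way ANOVA.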
# [3] = system: lung tissues of MDA-MB-231 xenograft SCID mice; experiment: Immunohistochemistry of lung tissues; format: in vivo, mouse; conditions: lung tissue
# Method in brief: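 Lungs from the metastasis model were fixed in 10% buffered formalin, paraffin-embedded and cut at 4 μm. Sections stained with H&E and immunostained with rabbit antibodies to VEGF, Ki-67, COX-2 and caspase 3. Staining levels quantified by image analysis and compared with sham and tumor control groups.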
# MDA-MB-231 cells [4] = experiment: Western blot analysis of protein markers; format: cell-based, human; conditions: for PARP (full-length and cleaved) expression: 48-h treatment
# Method in brief: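 Total cellular protein from treated MDA-MB-231 cells, quantified by Bradford assay. Resolved on 4%–20% gradient SDS-PAGE and immunoblotted for PARP (full-length and cleaved), PN-1, Slug, vimentin, VEGF, E-cadherin, Snail, ZO-1 and ZEB-1, with actin as loading control. HRP secondary antibodies and enhanced chemiluminescence on film. Bands quantified by densitometry and normalised to actin.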
# MDA-MB-231 cells [5] = experiment: Compound-drug combination assay; format: cell-based, human; conditions: MTT, 24 h
# Method in brief: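 MDA-MB-231 cells seeded at 1.5 × 10^3–5 × 10^3 per well in 96-well plates. Treated 24 h with each agent alone to derive IC40 by MTT. Then treated with the test compound (0–4 μM) combined with paclitaxel (0–100 nM) and read by MTT. Interaction assessed by classic isobologram and the Chou-Talalay method. Combination index plotted against fraction affected: CI <1 synergy, =1 additive, >1 antagonism.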
# MDA-MB-231 cells [6] = experiment: Boyden chamber migration assay; format: cell-based, human; conditions: 24 h, vs vehicle; for reduction of cell migration, low concentration: DET 2.5 μM, DETD-35 1.25 μM, PTX 2.5 μM
# Method in brief: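 Boyden inserts, 6.5 mm diameter, no coating. 5 × 10^4 MDA-MB-231 cells per insert in DMEM with 0.1% FBS. The lower well held 10% FBS chemoattractant with 0.5% DMSO vehicle or test compounds at two concentrations. Incubation 24 h, 37 °C, 5% CO2. Non-migrated cells removed by swab; migrated cells fixed, DAPI-stained (1 μg/mL) and counted in three fields at 20× by fluorescence microscopy. Three independent experiments, mean ± SEM, one-way ANOVA.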
# MDA-MB-231 cells [7] = experiment: Boyden chamber; format: cell-based, human; conditions: 24 h, Matrigel
# Method in brief: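 Filters (8 μm) pre-coated with Matrigel (30 μg per filter) and held 2 h at 37 °C. MDA-MB-231 cells were seeded in the upper chamber at 5 × 10^4 per insert in DMEM with 0.1% FBS. The lower well held 10% FBS chemoattractant plus 0.5% DMSO vehicle or test compounds, two concentrations each. Incubation 24 h, 37 °C, 5% CO2. Cells on the upper surface were scraped off; invaded cells fixed, DAPI-stained (1 μg/mL) and counted in three 20× fields. Three independent experiments, mean ± SEM, one-way ANOVA.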
# [8] = system: kidney cancer cell line A498; experiment: MTT cell viability assay, A498 cells; format: cell-based; conditions: read-out: 50% inhibitory concentration (IC50), A498, 24 h
# Method in brief: (§1)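 Normal or cancer cells seeded at 2 × 10^3–1 × 10^4 per well in 96-well plates and allowed to settle overnight. Exposed to test compounds for 24 h, with paclitaxel run in parallel as reference. Growth read by MTT, OD570. Viability (%) = treated OD570 / vehicle OD570 × 100, with 0.5% DMSO vehicle set as 100%. IC50 derived from viability data.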
# B16–F10 cells (skin) = experiment: MTT cell viability assay, B16–F10 cells; format: cell-based; conditions: read-out: 50% inhibitory concentration (IC50), B16–F10 (mouse), 24 h
# Method in brief: as §1
# [9] = system: neuroepithelioma line SK-N-MC; experiment: MTT cell viability assay, SK-N-MC cells; format: cell-based; conditions: read-out: 50% inhibitory concentration (IC50), SK-N-MC, 24 h
# Method in brief: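 Cells (2 × 10^3–1 × 10^4 per well) seeded overnight in 96-well plates, then exposed to test compound for 24 h. Growth read by MTT colorimetric assay at OD570. Viability expressed as treated OD570 over vehicle (0.5% DMSO) OD570 × 100, with vehicle set to 100% viable. IC50 taken as the concentration giving 50% inhibition of viability.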
# [10] = system: lung cancer cell line PC6; experiment: MTT cell viability assay, PC6 cells; format: cell-based; conditions: read-out: 50% inhibitory concentration (IC50), PC6, 24 h
# Method in brief: as §1
# [11] = system: TS/A (ER+, HER2−) murine mammary cancer cell line; experiment: MTT cell viability assay, TS/A cells; format: cell-based; conditions: read-out: 50% inhibitory concentration (IC50), TS/A (mouse), Table 3, 24 h, breast
# Method in brief: as §1
# [12] = system: uterus cancer cell line NES-SA; experiment: MTT cell viability assay, NES-SA cells; format: cell-based; conditions: read-out: 50% inhibitory concentration (IC50), NES-SA, 24 h
# Method in brief: as §1
# [13] = system: MDA-MB-231 (ER−, PR−, HER2−) cells; experiment: MTT cell viability assay, MDA-MB-231 cells; format: cell-based, human; conditions: read-out: 50% inhibitory concentration (IC50), MDA-MB-231, Table 3, 24 h, breast
# Method in brief: as §1
# [14] = system: colon cancer cell line HCT-116; experiment: MTT cell viability assay, HCT-116 cells; format: cell-based; conditions: read-out: 50% inhibitory concentration (IC50), HCT-116, 24 h
# Method in brief: as §1
# PC3 cells (prostate) = experiment: MTT cell viability assay, PC3 cells; format: cell-based; conditions: read-out: 50% inhibitory concentration (IC50), PC3, 24 h
# Method in brief: as §1
# lymphoma line U937 = experiment: MTT cell viability assay, U937 cells; format: cell-based; conditions: read-out: 50% inhibitory concentration (IC50), U937, 24 h
# Method in brief: as §1
# [15] = system: stomach cancer cell line KATO III; experiment: MTT cell viability assay, KATO III cells; format: cell-based; conditions: read-out: 50% inhibitory concentration (IC50), KATO III, 24 h
# Method in brief: as §1
# [16] = system: brain cancer cell line U-87MG; experiment: MTT cell viability assay, U-87MG cells; format: cell-based; conditions: read-out: 50% inhibitory concentration (IC50), U-87MG, 24 h
# Method in brief: as §1
# [17] = DET 4 μM, DETD-35 2.5 μM, PTX 4 μM
Compound,apoptotic sub-G1 DNA content (MDA-MB-231 cells [1]),G0/G1 phase DNA content (MDA-MB-231 cells [1]),cell-cycle arrest (MDA-MB-231 cells [1]),expressions of VEGF and protease nexin-1 (PN-1) (MDA-MB-231 cells [4]),vimentin expression (MDA-MB-231 cells [4]),PARP (full-length and cleaved) expression (MDA-MB-231 cells [4]),"reduction of cell migration, low concentration (MDA-MB-231 cells [6])",IC50 [8],IC50 (B16–F10 cells (skin)),IC50 [9],IC50 [10],IC50 [11],IC50 [12],IC50 [13],IC50 [14],IC50 (PC3 cells (prostate)),IC50 (lymphoma line U937),IC50 [15],IC50 [16],other results
"CC(=O)O[C@H]1C(=O)[C@@]2(C)[C@H]([C@H](OC(=O)c3ccccc3)[C@]3(O)C[C@H](OC(=O)[C@H](O)[C@@H](NC(=O)c4ccccc4)c4ccccc4)C(C)=C1C3(C)C)[C@]1(OC(C)=O)CO[C@@H]1C[C@@H]2O [PTX, paclitaxel]",66.8%,11.2%,typical time-dependent G2/M arrest,downregulated,time-dependently downregulated,reduced the expression of full-length PARP,87%,–,–,–,–,–,–,–,–,–,–,–,–,"reduction of lung tumor foci [2]: 62%; expression of apoptotic marker caspase 3 [3]: increased expression; IC40 on MDA-MB-231 cells (MDA-MB-231 cells [5]): 23.8 nM; reduction of cell migration, high concentration (MDA-MB-231 cells [6]; [17]): 88%; inhibition of cell invasion, low concentration (MDA-MB-231 cells [7]; DET 2.5 μM, DETD-35 1.25 μM, PTX 2.5 μM): 85%; inhibition of cell invasion, high concentration (MDA-MB-231 cells [7]; [17]): 90%"
Cinnamate [compound 28],–,–,–,–,–,–,–,1110 nM,3900 nM,320 nM,170 nM,1800 nM,420 nM,4000 nM,110 nM,4500 nM,180 nM,420 nM,350 nM,–
"C=C(C)C(=O)O[C@H]1CC2=C[C@@H](C/C(C)=C/[C@H]3OC(=O)C(=C)[C@H]13)OC2=O [compound 1, deoxyelephantopin, reference compound]",19.3%,36.2%,did not show any cell-cycle arrest at specific stages,downregulated,did not regulate,induced significant cleavage in PARP,16%,2820 nM,6000 nM,510 nM,400 nM,2600 nM,900 nM,14000 nM,280 nM,12800 nM,480 nM,1470 nM,1000 nM,ZEB-1 expression level (MDA-MB-231 cells [4]; at 48 h): 49%
